Assay results published in ChEMBL document CHEMBL3352685, “Small-molecule inhibitors of 25-hydroxyvitamin D-24-hydroxylase (CYP24A1): synthesis and biological evaluation” (J Med Chem, 2014).

What was measured:
[1] = Cytotoxicity against human primary CLL cells; type: functional; conditions: read-out: LD50 (the source's name)
Summary of the method: (§1)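 Primary CLL cells or normal B-cells from peripheral blood, purified by negative selection (CD3 Dynabeads; >90% purity by flow cytometry). Cultured at 1x10⁶/ml in RPMI with 10% FCS, penicillin/streptomycin and 5 ng/ml IL-4, 37 °C, 5% CO2. Exposed to inhibitor (0–1x10⁻⁷ M) up to 48 h. Annexin V-FITC/PI flow cytometry; LD50 from sigmoidal dose-response; triplicate.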

[2] = target: T1, 1,25-dihydroxyvitamin D(3) 24-hydroxylase, mitochondrial (Homo sapiens, UniProt Q07973); assay: Inhibition of human MBP-tagged CYP24A1 expressed in Escherichia coli using 1,25(OH)2D3 substrate in presence of bovine adrenodoxin, adrenodoxin reductase and NADPH incubated at 37 degC for 25 mins by HPLC method
T1 sequence (Q07973 whole entry): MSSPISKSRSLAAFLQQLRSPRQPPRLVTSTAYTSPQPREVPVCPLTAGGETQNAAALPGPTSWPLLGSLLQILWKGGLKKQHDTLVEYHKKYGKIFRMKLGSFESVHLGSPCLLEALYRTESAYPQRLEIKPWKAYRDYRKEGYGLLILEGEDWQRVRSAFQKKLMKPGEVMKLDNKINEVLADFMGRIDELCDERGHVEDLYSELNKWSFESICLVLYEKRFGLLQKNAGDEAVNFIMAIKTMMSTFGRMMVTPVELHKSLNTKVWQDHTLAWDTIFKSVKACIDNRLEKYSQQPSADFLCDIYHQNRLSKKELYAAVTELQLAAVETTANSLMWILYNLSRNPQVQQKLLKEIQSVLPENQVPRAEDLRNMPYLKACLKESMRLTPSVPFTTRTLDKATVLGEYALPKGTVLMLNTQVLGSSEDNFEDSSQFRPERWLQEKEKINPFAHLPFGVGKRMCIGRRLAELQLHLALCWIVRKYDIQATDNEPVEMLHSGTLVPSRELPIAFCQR

[3] = target: T1, 1,25-dihydroxyvitamin D(3) 24-hydroxylase, mitochondrial; assay: Inhibition of CYP24A1 in human primary CLL cells assessed as increase in VDR-regulated GADD45alpha mRNA expression at 0.05 to 0.10 uM in presence of 100 nM 1,25(OH)2D3 incubated for 24 hrs by quantitative RT-PCR method; type: cell-based
Summary of the method: (§2)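 Primary CLL lymphocytes, purified by negative selection with CD3 beads (>90% purity), cultured in RPMI with 10% FCS, penicillin/streptomycin and 5 ng/ml IL-4 at 37°C, 5% CO2. Inhibitor 0, 0.01, 0.05 or 0.1 µM for 24 h with or without calcitriol (10 or 100 nM). Total RNA reverse transcribed, SYBR Green real-time PCR, 35 cycles. Target mRNA expressed as ratio to RPS14 from crossing points. Duplicates.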

[4] = target: T1, 1,25-dihydroxyvitamin D(3) 24-hydroxylase, mitochondrial; assay: Inhibition of CYP24A1 in human primary CLL cells assessed as increase in VDR-regulated CDKN1A mRNA expression at 0.05 to 0.10 uM in presence of 100 nM 1,25(OH)2D3 incubated for 24 hrs by quantitative RT-PCR method; type: cell-based; summary of the method: as §2
[5] = Induction of apoptosis in normal human B cells after 48 hrs by Annexin V/propidium iodide staining based flow cytometry; type: cell-based, B cell; conditions: read-out: LD50; summary of the method: as §1
[6] = Induction of apoptosis in human primary CLL cells after 48 hrs by Annexin V/propidium iodide staining based flow cytometry; type: functional; summary of the method: as §1
[7] = target: T1, 1,25-dihydroxyvitamin D(3) 24-hydroxylase, mitochondrial; assay: Inhibition of CYP24A1 in human primary CLL cells assessed as increase in VDR-regulated CDKN1A mRNA expression in presence of 100 nM calcitriol incubated for 24 hrs by quantitative RT-PCR method; type: cell-based; summary of the method: as §2

Row | SMILES | IC50 [2] [nM] | Ki [2] [nM] | further results
1 | O=C(NCC(c1ccccc1)n1ccnc1)c1ccc(/C=C/c2ccc(F)cc2)cc1 (configuration not stated) | 260 | 19 | CC50 [1]: 15 nM
2 | COc1cc(/C=C/c2ccc(C(=O)NCC(c3ccccc3)n3ccnc3)cc2)cc(OC)c1OC (configuration not stated) | 140 | 9.7 | CC50 [1]: 3500 nM; inhibition (INH) [3]: Active; inhibition (INH) [4]: Active
3 | C=C1[C@H](O)CC(=C/C=C2\CCC[C@]3(C)[C@@H]([C@H](C)CCCNC4CC4)CC[C@@H]23)C[C@H]1O |  | 42 | 
4 | O=C(NCC(c1ccccc1)n1ccnc1)c1ccc(CCc2ccc(F)cc2)cc1 (configuration not stated) | 510 | 36 | 
5 | CC(C)(C)C(=O)/C(=C/c1ccc(/C=C/c2ccccc2)cc1)n1ccnc1 | 180 | 13 | 
6 | Clc1cccc(C(c2ccc3[nH]cnc3c2)n2ccnc2)c1 (configuration not stated) [LIAROZOLE] | 2.3 |  | 
7 | O=C(NCC(c1ccccc1)n1ccnc1)c1ccc(/C=C/c2ccccc2)cc1 (configuration not stated) | 400 | 28 | CC50 [1]: 27 nM
8 | CC(C)(C)C(CCc1ccc(/C=C/c2ccccc2)cc1)OS(C)(=O)=O (configuration not stated) | 5600 | 400 | 
9 | COc1ccc(/C=C/c2ccc(C(=O)NCC(c3ccccc3)n3ccnc3)cc2)cc1 (configuration not stated) | 340 | 24 | CC50 [1]: 3200 nM
10 | C=C1CC[C@H](O)C/C1=C/C=C1\CCC[C@]2(C)[C@@H]([C@H](C)CCCOS(=O)(=O)c3ccc(C)cc3)CC[C@@H]12 |  | 39 | 
11 | C=C1[C@H](O)CC(=C/C=C2\CCC[C@]3(C)[C@@H]([C@H](C)Cn4ccnc4)CC[C@@H]23)C[C@H]1O |  | 21 | 
12 | CC(C)(C)C(=O)C(Cc1ccc(CCc2ccccc2)cc1)n1ccnc1 (configuration not stated) | 600 | 42 | 
13 | C=C1/C(=C\C=C2/CCC[C@]3(C)[C@@H]([C@H](C)CCCC(C)(C)O)CC[C@@H]23)C[C@@H](O)C[C@@H]1O [CALCITRIOL] |  |  | CC50 at 48 h [5]: 6.51 µM; LD50 [6]: 2.86 ×10⁻⁷ M
14 | COc1cc(/C=C/c2ccc(CCC(OS(C)(=O)=O)C(C)(C)C)cc2)cc(OC)c1 (configuration not stated) | 5400 | 380 | 
15 | COc1cc(/C=C/c2ccc(CCC(=O)C(C)(C)C)cc2)cc(OC)c1 | 2100 | 150 | 
16 | COc1cc(/C=C/c2ccc(CCC(OS(=O)(=O)c3ccc(C)cc3)C(C)(C)C)cc2)cc(OC)c1 (configuration not stated) | 2900 | 210 | 
17 | C=C1/C(=C\C=C2/CCC[C@]3(C)[C@@H]([C@H](C)CCS(=N)(=O)c4ccccc4)CC[C@@H]23)C[C@@H](O)C[C@@H]1O (some centres not stated) | 6.5 |  | 
18 | COc1cc(/C=C/c2ccc(C(=O)NCC(c3ccccc3)n3ccnc3)cc2)cc(OC)c1 (configuration not stated) | 110 | 7.8 | CC50 [1]: 13 nM; inhibition (INH) [3]: Active; inhibition (INH) [4]: Active; inhibition (INH) [7]: Dose-dependent effect
19 | COc1cc(/C=C/c2ccc(CCC(OC(=O)n3ccnc3)C(C)(C)C)cc2)cc(OC)c1 (configuration not stated) | 160 | 11 | 
20 | Nc1nc(F)nc2c1ncn2[C@@H]1O[C@H](CO)[C@@H](O)[C@@H]1O [FLUDARABINE] |  |  | CC50 [1]: 1100 nM
21 | C=C1/C(=C\C=C2/CCC[C@]3(C)C([C@H](C)C/C=C/S(=O)(=O)C(C)(C)C)=CC[C@@H]23)C[C@@H](O)C[C@@H]1O [LUNACALCIPOL] | 27 |  | 
22 | O=C(NCC(c1ccccc1)n1ccnc1)c1ccc(S(=O)(=O)Nc2ccccc2)cc1 (configuration not stated) | 1300 | 91 | 
